Test results: publication PMC8513424 (Laryngoscope Investigative Otolaryngology, 2021)

Tests used:
[1] = test system: patients with NF2 or sporadic meningioma; assay: Pilot 1 safety and tolerability; type: in vivo, human
Procedure, shortened: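 Pilot 1 was a subset of a phase I, 3 + 3 dose-escalation study of the oral test compound in solid tumors. Dosing started at 30 mg three times weekly for 3 weeks, then 1 week off, per 28-day cycle. Adults (≥18 y, ECOG 0-1) had NF2-associated or sporadic VS/meningioma with ≥15% volumetric growth on pre-enrollment MRI. Toxicities were graded by CTCAE v4.0.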

[2] = test system: hearing of patients with NF2; assay: Pilot 1 audiograms; type: in vivo, human
[3] = Pilot 2 plasma AR‐42 concentration by LC‐MS/MS; type: in vivo, human; conditions: 40 mg; for Concentration in plasma, Before surgery: mean of three trials
Procedure, shortened: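 Dosing was 40 mg orally three times weekly for 3 weeks before surgery. Venous blood was drawn at induction of anesthesia and again at tumor removal (about 3-4 h after surgery start). Plasma was separated by cold centrifugation and kept frozen. Drug was quantified by LC-MS/MS against a standard curve, as the mean of three runs. Pre-operative and removal-time levels were compared by paired t-test (P ≤ .05).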

[4] = Stability in whole blood kept on ice; type: in vitro ADME
primary meningioma cells = conditions: read-out: IC50, primary meningioma cells; cited from earlier work
VS and meningioma cells = conditions: cited from earlier work
[5] = test system: patients with advanced solid tumors; conditions: cited from earlier work

CC(C)[C@H](C(=O)Nc1ccc(C(=O)NO)cc1)c1ccccc1 [AR‐42]
Dose‐limiting toxicity ([1]; Patient 1.7, 80 mg, after 10 days of treatment, or 5 doses): grade 4 psychiatric disorder | Tolerability ([1]; Pilot 1, 60 mg): generally well tolerated | Arrhythmias or QT prolongations ([1]; Pilot 1, 60‐80 mg): no reported arrhythmias or QT prolongations of any grade | Pure tone average (PTA) after treatment ([2]; Patient 1.6, from 17 db at initiation): 55 db | Measurable hearing in the contralateral ear on AR‐42 ([2]; patients 1.1, 1.4 and 1.7): remained stable | Concentration in plasma, At tumor removal ([3]; Patient # 2.1 (VS)): 303.7 nM | Concentration in plasma, Before surgery ([3]; Patient # 2.1 (VS)): 362.3 nM | Concentration in plasma, At tumor removal ([3]; Patient # 2.2 (VS)): 121.1 nM | Concentration in plasma, Before surgery ([3]; Patient # 2.2 (VS)): 224.2 nM | Concentration in plasma, At tumor removal ([3]; Patient # 2.4 (VS)): 36.8 nM | Concentration in plasma, Before surgery ([3]; Patient # 2.4 (VS)): 61.8 nM | Concentration in plasma, At tumor removal ([3]; Patient # 2.6 (VS)): 3.4 nM | Concentration in plasma, Before surgery ([3]; Patient # 2.6 (VS)): 3.5 nM | Concentration in plasma, At tumor removal ([3]; Patient # 2.7 (meningioma)): 72.9 nM | Concentration in plasma, Before surgery ([3]; Patient # 2.7 (meningioma)): 99.1 nM | Plasma concentration of AR‐42 ([3]; first three patients with VS, before and at tumor removal): 0.062 to 0.36 µM | Plasma level after anesthesia ([3]; patient with meningioma): 0.073 µM | Plasma level before anesthesia ([3]; patient with meningioma): 0.099 µM | Time stable in blood kept on ice [4]: more than 4 hours | IC50 (primary meningioma cells): 1500 nM | Apoptosis (VS and meningioma cells): triggered apoptosis | Cell cycle effect (VS and meningioma cells): induced cell‐cycle arrest at G2/M | p‐AKT levels (VS and meningioma cells): decreased p‐AKT levels | Dose‐limiting toxicities (DLTs) ([5]; 30, 60 or 80 mg orally): grade 3 thrombocytopenia and grade 4 psychosis | Median progression‐free survival ([5]; NF2 and non‐NF2 meningioma subset, RECIST, 95% CI: 1.9—not reached): 9.1 months | Most common treatment‐related adverse events [5]: cytopenias, fatigue, and nausea | Recommended phase II dose ([5]; daily, three times weekly for 3 weeks of a 28‐day cycle): 60 mg
